In the library only some 2.3% were active in any assay of this set; here they are far more common.
TRPC4 potent = TRPC4 (mouse) allosteric potentiation; Q9QUQ5; HEK293 TRPC4beta/mu-opioid, DAMGO EC20, Fluo-4 Ca2+ flux; stronger effect = higher value; B-score at 10 µM; hit rate 0.42% among 310,000; AID 2227;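 active = B-score of calcium response area above 5 SD of library B-scores, with initial fluorescence ratio within 5 SD of library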;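 also: B-score of integrated fluorescence ratio over time as area under calcium response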
TRPC4 agonist = opens the mouse TRPC4 cation channel | HEK293 TRPC4beta/mu-opioid, Fluo4 calcium fluorescence; stronger effect = higher value | B-score at 10 µM | hit rate 0.49% among 310,000 | Q9QUQ5 | AID 2237;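 active = B-score above 5 SD of library B-scores, and initial fluorescence ratio not above library mean plus 5 SD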;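 also: positive B-score marks a calcium rise read as TRPC4 activation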
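Material: TRPC4beta and mu-opioid receptor HEK293 stable cells | Incubation: 45 min room-temperature Fluo4 loading, 110 s read | Detection: Kinetic Fluo4 calcium fluorescence | Measure: Integrated baseline-normalised fluorescence ratio, converted to per-well B score | Benchmarks: Low control buffer alone, high control maximal DAMGO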
TRPC6 inhibitor = inhibitors of mouse TRPC6 channel | HEK293-TRPC6, membrane potential dye, ACh-evoked depolarization; stronger effect = lower value | B-score at 10 µM | hit rate 1.1% among 310,000 | AID 2553;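 active = B-score under library mean minus 3 SD, initial fluorescence not abnormally high, positive integrated signal ratio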;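 also: B-score derived from integrated fluorescence ratio over the kinetic read; more negative B-score means stronger inhibition of depolarization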
TRPC6 act = activates the mouse TRPC6 cation channel | AID 2550 | B-score at 10 µM | hit rate 0.13% among 310,000 | HEK293-TRPC6 membrane potential dye fluorescence; stronger effect = higher value;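 active = B-score of the integrated fluorescence ratio above library mean plus 3 SD, and starting fluorescence ratio within library mean plus 5 SD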;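 also: higher score means more depolarization so channel activation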
TRPC4 block = inhibitors of mouse TRPC4 channel | Q9QUQ5 | HEK293 TRPC4beta/mu-opioid, DAMGO-evoked Fluo4 calcium flux; stronger effect = lower value | B-score at 10 µM | hit rate 0.39% among 300,000;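 active = B-score over 3 SD under the library average, no early fluorescence shift, positive overall ratio signal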
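Assay system: TRPC4beta/mu-opioid receptor HEK293 cell line; compound dosing: single concentration per test compound; detection: Fluo4 Ca2+ flux fluorescence; evaluation: per-well B score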
TRPC4 spec 2 = second selectivity test of TRPC6 inhibitors: effect on mouse TRPC4; shares compounds with TRPC6 inhibitor; HEK293 TRPC4/MOR, membrane potential dye fluorescence; channel activated by saturating DAMGO dose; inhibition, % at 10 µM; hit rate 42% among 920; AID 2776;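 active = compounds whose fluorescence signal differed from control wells by over 3 SD, either direction, in both duplicate plates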
TRPC4 spec = mouse TRPC4 off-target activity of TRPC6 inhibitors | hit rate 61% among 920 | shares compounds with TRPC6 inhibitor | activity change, negative = inhibition, % at 10 µM | HEK293 TRPC4/mu-opioid, membrane potential fluorescence;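 active = rise or fall in signal beyond 3 SD of buffer-only wells in both replicate plates, either sign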;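 also: integrated kinetic ratio of fluorescence range over baseline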
HEK293 MPD ctr 2-1 = parental HEK293 nonspecific activity of TRPC6 inhibitors, second screen; shares compounds with TRPC6 inhibitor; parental HEK293 membrane potential dye fluorescence; maximal acetylcholine challenge after compound addition; signal change vs control, % at 10 µM; hit rate 31% among 920; AID 2779;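 active = membrane potential signal moving either way by over 3 SD of the maximum-effect control, in both duplicate plates, meaning non-specific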
HEK293 MPD ctr-1 = parental HEK293 nonspecific activity of TRPC6 inhibitors; shares compounds with TRPC6 inhibitor; parental HEK293 membrane potential dye fluorescence; membrane potential signal change, % at 10 µM; hit rate 60% among 920; AID 2780;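 active = membrane potential signal shifting up or down by more than 3 SD of buffer-only wells, on both duplicate plates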
HEK293 MPD ctr-2 = parental HEK293 nonspecific activity of TRPC6 modulators | shares compounds with TRPC6 inhibitor | membrane potential signal change, % at 10 µM | hit rate 51% among 2,400 | membrane potential dye fluorescence | AID 488924;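 active = membrane potential signal moves up or down beyond 5 SD from buffer-only wells, on both duplicate plates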
HEK293 MPD ctr 2-2 = second counter-screen for TRPC6 modulators: effect in parental HEK293 cells. membrane potential dye fluorescence; after compound, maximal acetylcholine stimulation. hit rate 14% among 2,400. inhibition, % at 10 µM. shares compounds with TRPC6 inhibitor;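 active = membrane potential signal drops by more than 5 SD from the mean control signal, in both duplicate plates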;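 also: plate controls were acetylcholine ECmax control wells for no effect and buffer only wells for full effect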
TRPC4 ctr mod = selectivity of TRPC6 modulators against mouse TRPC4; HEK293 TRPC4/mu-opioid, membrane potential fluorescence; AID 488927; shares compounds with TRPC6 inhibitor; hit rate 69% among 2,400; percent change from control (negative = decrease, positive = increase), % at 10 µM;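 active = membrane potential signal moved up or down beyond 5 SD of buffer control wells, in both duplicate plates, actives on both sides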;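 also: plate controls were assay buffer wells for no effect and DAMGO maximal-effect wells for full effect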
TRPC4 ctr inh 2 = second selectivity test of TRPC6 modulators against mouse TRPC4; inhibition, % at 10 µM; HEK293 TRPC4/mu-opioid, membrane potential dye fluorescence; stimulated with maximal-effect DAMGO; hit rate 55% among 2,400; shares compounds with TRPC6 inhibitor; AID 488928;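 active = drop in membrane potential signal beyond 5 SD of the control wells in both duplicate plates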;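 also: TRPC4 counter screen for TRPC6 hits run under conditions tuned for TRPC6 not TRPC4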
TRPC6 inh conf = mouse TRPC6 inhibitor confirmation | shares compounds with TRPC6 inhibitor | HEK293-TRPC6, membrane potential dye, ACh-evoked depolarization | inhibition, % at 10 µM | hit rate 43% among 3,300 | AID 488960;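 active = fluorescence ratio falls more than 5 SD below the full-stimulation control mean, in both duplicate runs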;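 also: integrated fluorescence ratio of peak minus minimum over baseline after agonist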
TRPC6 act conf = mouse TRPC6 activator confirmation; activation, % at 10 µM; HEK293-TRPC6 membrane potential dye fluorescence, FDSS; hit rate 11% among 2,800; shares compounds with TRPC6 inhibitor; AID 488961;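 active = ratio signal rise beyond 5 SD above unstimulated control wells' mean, seen in both duplicate runs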;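 also: plate controls were buffer EC0 wells for no effect and acetylcholine ECmax response for full effect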
* hit, by the source's call; i = inactive; / = not tested or not shown.

SMILES	TRPC4 potent	TRPC4 agonist	TRPC6 inhibitor	TRPC6 act	TRPC4 block	HEK293 MPD ctr-2	HEK293 MPD ctr 2-2	TRPC4 ctr mod	TRPC4 ctr inh 2	TRPC6 inh conf	TRPC6 act conf	others
CN(C)S(=O)(=O)N1CCCN(S(=O)(=O)N(C)C)CC1	i	i	i	i	i	/	/	/	/	/	/
Cc1cccc(NC(=O)COc2ccc(/C=C\c3[nH]c(=O)[nH]c(=O)c3[N+](=O)[O-])cc2)c1	i	i	i	14*	i	i	i	i	i	i	i
CN1CCN(/N=C/c2nc(-c3cccc([N+](=O)[O-])c3)n3ccccc23)CC1	i	i	-5.2*	i	i	-165%*	i	-30%*	46%*	51%*	i
COc1cccc(OCC(O)CN2CCN(CCN3C(=O)c4cccc5cccc(c45)C3=O)CC2)c1 (stereo not drawn)	i	i	-5.8*	i	i	i	i	i	71%*	54%*	i
S=C(NCCN1CCOCC1)N/N=C/c1c2ccccc2cc2ccccc12	i	i	-5.2*	i	i	260%*	i	-22%*	i	i	i
Cc1cc(Cl)c(OCCCNCc2ccccc2)c(Br)c1	i	i	i	12*	i	302%*	i	68%*	i	i	139%*
CCCOc1ccc(C(=O)CCN2CCCCC2)cc1	i	i	-5.4*	i	i	150%*	i	24%*	i	i	/
CC(C)(C)C1CCC(=O)N(CCSc2ccccc2)CC1 (stereo not drawn)	i	i	-5.2*	i	i	190%*	i	44%*	i	i	/
COc1ccc(/C=C2\C(=N)N3N=C(CC(=O)N4CCCCC4)SC3=NC2=O)cc1	i	i	i	12*	i	136%*	i	22%*	i	i	76%*
CCOc1cc(/C=C(\C#N)C(=O)Nc2cccc(C(=O)O)c2)ccc1OCc1ccccc1Cl	i	i	i	i	i	/	/	/	/	/	/
CCCN1CCC(NC(=O)C2CCCCC2C(=O)O)CC1 (stereo not drawn)	i	i	i	i	i	/	/	/	/	/	/
O=C(NCCN1CCOCC1)C(=O)c1c[nH]c2ccccc12	i	i	i	i	i	/	/	/	/	/	/
CCOC(=O)CSc1nc2ccsc2c(=O)n1C1CCN(C(=O)OCC)CC1	i	i	-6.8*	15*	i	133%*	i	34%*	i	i	60%*
